Experimental findings from ChEMBL document CHEMBL1128499, “Bisimidazoacridones and related compounds: new antineoplastic agents with high selectivity against colon tumors” (1995) are described below.

Structures are written as SMILES.

Holding throughout (format): functional
Conditions in all cases: Homo sapiens

For assay [1], the system named is COLO 205. In words: The concentration of compound required for 50% cell growth inhibition which was expressed in logarithmic form was measured on COLO 205 cell lines of colon cancer. The essentials: (§1)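 NCI 60-cell-line screen, sulforhodamine B assay. Cells grown in RPMI 1640 with 5% fetal bovine serum and 2 mM L-glutamine, seeded at 5000 to 40 000 cells/well, and incubated 24 h before drug. Drug exposure lasted 48 h. Cells were then TCA-fixed, stained with 0.4% (w/v) SRB in 1% acetic acid, and the stain solubilized in 10 mM Tris base for absorbance reading. GI50 taken from dose-response curves.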

The test system of assay [2] is SK-MEL-5. In words: The concentration of compound required for 50% cell growth inhibition which was expressed in logarithmic form was measured on SK-MEL-5 cell lines of Melanoma. The essentials: as §1
The subject of assay [3] is SK-MEL-2. In words: The concentration of compound required for 50% cell growth inhibition which was expressed in logarithmic form was measured on SK-MEL-2 cell lines of Melanoma. An outline of the steps:
as §1

Assay [4] concerns UACC-257. In words: The concentration of compound required for 50% cell growth inhibition which was expressed in logarithmic form was measured on UACC-257 cell lines of Melanoma. The essentials:
as §1

The test system of assay [5] is HCC 2998. In words: The concentration of compound required for 50% cell growth inhibition which was expressed in logarithmic form was measured on HCC2998 cell lines of colon cancer. An outline of the steps: as §1
Assay [6] relates to KM12. In words: The concentration of compound required for 50% cell growth inhibition which was expressed in logarithmic form was measured on KM12 cell lines of colon cancer. The essentials: as §1
Assay [7] relates to SW-620. In words: The concentration of compound required for 50% cell growth inhibition which was expressed in logarithmic form was measured on SW-620 cell lines of colon cancer. The essentials: as §1
The subject of assay [8] is Malme-3M. Kind of assay: The concentration of compound required for 50% cell growth inhibition which was expressed in logarithmic form was measured on MALME-3M cell lines of Melanoma. An outline of the steps: as §1
Assay [9] relates to K562. In words: The concentration of compound required for 50% cell growth inhibition which was expressed in logarithmic form was measured on K-562 cell lines of Leukemia. An outline of the steps:
as §1

The subject of assay [10] is SK-MEL-28. In words: The concentration of compound required for 50% cell growth inhibition which was expressed in logarithmic form was measured on SK-MEL-28 cell lines of Melanoma. An outline of the steps: as §1
The test system of assay [11] is HCT-15. In words: The concentration of compound required for 50% cell growth inhibition which was expressed in logarithmic form was measured on HCT-15 cell lines of colon cancer. An outline of the steps: as §1
The test system of assay [12] is MOLT-4. In words: The concentration of compound required for 50% cell growth inhibition which was expressed in logarithmic form was measured on MOLT-4 cell lines of Leukemia. The essentials:
as §1

Assay [13] deals with HCT-116. Kind of assay: The concentration of compound required for 50% cell growth inhibition which was expressed in logarithmic form was measured on […] cell lines of colon cancer. An outline of the steps:
as §1

For assay [14], the system named is CCRF-CEM. In words: The concentration of compound required for 50% cell growth inhibition which was expressed in logarithmic form was measured on CCRF-CEM cell lines of Leukemia. The essentials:
as §1

In assay [15] the test system is HL-60. In words: The concentration of compound required for 50% cell growth inhibition which was expressed in logarithmic form was measured on HL-60(TB) cell lines of Leukemia. An outline of the steps: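 NCI 60-line screen, sulforhodamine B read-out. Lines grown in RPMI 1640 with 5% fetal bovine serum and 2 mM L-glutamine, seeded at 5000–40 000 cells/well and left 24 h before drug. Drug exposure 48 h, then TCA fixation, 0.4% (w/v) SRB staining in 1% acetic acid, solubilization in 10 mM unbuffered Tris base and absorbance reading. GI50 reported as log value.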

Assay [16] relates to M14. Kind of assay: The concentration of compound required for 50% cell growth inhibition which was expressed in logarithmic form was measured on M14 cell lines of Melanoma. An outline of the steps: as §1
Assay [17] deals with HT-29. In words: The concentration of compound required for 50% cell growth inhibition which was expressed in logarithmic form was measured on HT-29 cell lines of colon cancer. An outline of the steps:
as §1

Assay [18] concerns UACC-62. Kind of assay: The concentration of compound required for 50% cell growth inhibition which was expressed in logarithmic form was measured on UACC-62 cell lines of Melanoma. An outline of the steps:
as §1

Assay [19] concerns RPMI-8226. Kind of assay: The concentration of compound required for 50% cell growth inhibition which was expressed in logarithmic form was measured on RPMI-8226 cell lines of Leukemia. The essentials:
as §1

In the case of `CN(CCNc1ccc2ncn3c4ccccc4c(=O)c1c23)CCNc1ccc2ncn3c4ccccc4c(=O)c1c23`, the GI50 in assay [1] was 22400 nM; in assay [2], 5890 nM; in [3], 27500 nM; in [4], 8130 nM; in assay [5] it was 25100 nM; in assay [6], 2690 nM. Besides, the GI50 in assay [7] was 11200 nM; in assay [8], 13200 nM; in [9], 28200 nM; in assay [10], 2820 nM; in assay [11], 27500 nM; in [12] it was 58900 nM. Moreover, the GI50 in assay [13] is 2240 nM; in assay [14] it was 95500 nM; in [15] it was above 100000 nM; in [16], 4070 nM; in [17], 4370 nM; in assay [18], 21900 nM. Moreover, the GI50 in assay [19] was 28200 nM.

With `CN(CCCNc1ccc2ncn3c4ccccc4c(=O)c1c23)CCCNc1ccc2ncn3c4ccc(C(C)(C)C)cc4c(=O)c1c23`, the GI50 in assay [1] was 1740 nM; in assay [2] it was 1700 nM; in assay [3], 1580 nM; in assay [4], 1450 nM; in [5], 1700 nM; in assay [6], 1550 nM. Besides, the GI50 in [7] was 1290 nM; in [8] it was 1740 nM; in assay [9], 724 nM; in assay [10] it was 1820 nM; in assay [11], 1780 nM; in assay [12] it was 3090 nM. For the same compound, the concentration for 50% growth inhibition (GI50) is 1230 nM in assay [13]; 6920 nM in assay [14]; 4790 nM in [15]; 2040 nM in assay [16]; 1580 nM in assay [17]; 1910 nM in assay [18]. The compound also had a concentration for 50% growth inhibition (GI50) in assay [19] of 2880 nM.

With `CN(CCCN)CCCNc1ccc2ncn3c4ccccc4c(=O)c1c23`, the concentration for 50% growth inhibition (GI50) was 1150 nM in [1]; 1550 nM in assay [2]; 1450 nM in assay [3]; 1780 nM in assay [4]; 1350 nM in [5]; 1070 nM in assay [6]. The concentration for 50% growth inhibition (GI50) in [7] was 631 nM; in assay [8], 1620 nM; in assay [9], 813 nM; in assay [10], 1550 nM; in [11], 3470 nM; in [12], 355 nM. Also, the GI50 in assay [13] was 661 nM; in assay [14] it was 347 nM; in assay [15], 282 nM; in assay [16] it was 1780 nM; in assay [17], 631 nM; in [18], 1620 nM. Growth in assay [19] was halved (GI50) at 1150 nM.

In the case of `CN(CCCNc1ccc2ncn3c4ccccc4c(=O)c1c23)CCCNc1ccc2ncn3c4ccccc4c(=O)c1c23`, the GI50 in assay [1] was 501 nM; in [2], 12900 nM; in assay [3], 13800 nM; in [4] it was above 100000 nM; in [5] it was 93.3 nM; in assay [6], 295 nM. The GI50 in [7] is below 10 nM; in assay [8], 776 nM; in assay [9] it was below 10 nM; in assay [10], above 100000 nM; in assay [11], 316 nM; in assay [12], below 10 nM. Moreover, the GI50 is below 10 nM in assay [13]; below 10 nM in assay [14]; 44.7 nM in [15]; above 100000 nM in assay [16]; 16.6 nM in [17]; 8130 nM in [18]. Besides, growth in assay [19] was halved (GI50) at 145 nM.

As to `CN(CCCNc1ccc2ncn3c4ccccc4c(=O)c1c23)CCCNc1ccc2nnn3c4ccccc4c(=O)c1c23`, the GI50 is 372 nM in [1]; 17000 nM in assay [2]; 51300 nM in assay [3]; above 100000 nM in assay [4]; 30.9 nM in assay [6]; below 10 nM in assay [7]. The concentration for 50% growth inhibition (GI50) was 12000 nM in assay [8]; 17800 nM in assay [9]; 44700 nM in assay [10]; 47.9 nM in [11]; above 100000 nM in [12]; below 10 nM in assay [13]. For the same compound, the GI50 in [14] was 5010 nM; in assay [15], 10200 nM; in [16], above 100000 nM; in [17] it was below 10 nM; in assay [18], 38000 nM.
